In article PMC10424151 (Molecular Therapy. Nucleic Acids, 2023):

Legend:
[1] = target: T1, DNase I (Homo sapiens, UniProt P24855); assay: DNase I stability assay; assay type: in vitro ADME; details: for stability of peptide-bDNA complex in the presence of DNase I: 1 μM bDNA + 50 or 100 μM peptide, 10 U/mL DNase I, up to 30 min, 37 °C, 2% AGE
T1 sequence (P24855 23-282): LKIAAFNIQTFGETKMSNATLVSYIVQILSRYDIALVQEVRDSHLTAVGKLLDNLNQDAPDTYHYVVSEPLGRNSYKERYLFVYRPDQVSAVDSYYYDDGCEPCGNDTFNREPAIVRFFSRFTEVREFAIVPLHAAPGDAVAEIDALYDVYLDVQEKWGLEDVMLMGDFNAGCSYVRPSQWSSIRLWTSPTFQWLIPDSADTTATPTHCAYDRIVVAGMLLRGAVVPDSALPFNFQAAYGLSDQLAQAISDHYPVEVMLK
Method in brief: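 Complexes of 1 µM bDNA pre-incubated with 100 µM linear peptide were exposed to 10 U/mL DNase I for 15 and 30 min. A second set used 1 µM bDNA with 50 µM linear peptide, digested for 5, 10, 20 and 30 min at 37°C. Digests were run on 2% agarose gels at 80 V for 25 min, and stability was judged from band intensity.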

[2] = Dynamic light-scattering measurement of hydrodynamic radius; assay type: physicochemical; details: DLS, 100 μM peptide + 1 μM bDNA, 1 h incubation, 25 °C
Method in brief: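 bDNA was dissolved in self-assembly buffer, pH 7.4, and filtered through 0.22 µm. Linear peptide (100 µM) was incubated with 1 µM bDNA for 1 h, with peptide alone as control. DLS was read at 658 nm with a 175° scattering angle at 25°C, averaging triplicate readings. Rh came from autocorrelation analysis via the translational diffusion coefficient and the Stokes-Einstein relation.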

[3] = test system: Alexa 488 bDNA; assay: Absorbance; assay type: binding; details: 1 μM Alexa 488 bDNA, peptide/bDNA 0:1 to 100:1, 1 h, 25 °C, 495 nm
Method in brief: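 Alexa 488-labelled bDNA (1 μM) incubated 1 h at 25 °C with linear test peptide at peptide/bDNA molar ratios 0:1 to 100:1. UV-vis absorbance spectra recorded over 450–550 nm. Hypochromicity expressed as ΔOD_r = (OD0 − OD)/OD0, where OD0 is free labelled bDNA and OD is the bDNA–peptide complex, then plotted against molar ratio.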

[4] = test system: bDNAaso; assay: CD titration of bDNAaso with linear peptides; assay type: binding; details: 1 μM bDNA, 5 to 100 μM peptide, 25 °C (Figures 4G and S13G)
[5] = test system: bDNAaso; assay: Isothermal titration calorimetry of linear peptides with bDNA; assay type: binding; details: 25 °C, 1 μM bDNA titrated with 100 μM peptide, 1× TEAM buffer pH 7.4
[6] = Release of bDNA from peptide complexes; assay type: in vitro ADME; details: 1 μM bDNAaso + 100 μM W4R4 in serum-free DMEM, 1% SDS, 30 min, 2% agarose gel
Method in brief: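 Gel-shift release: 1 μM bDNAaso was complexed with 100 μM test peptide in 20 μL serum-free DMEM for 1 h at room temperature. The complex was exposed to 1% SDS for 30 min, then run on 2% agarose for 25 min at constant 80 V and the gel imaged.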

[7] = test system: HCT-116 cells; assay: Cellular uptake of Alexa 488-labeled bDNA by FACS; assay type: cell-based; details: HCT-116, 75 nM Alexa 488-labeled bDNA + 25 μM peptide, overnight
Method in brief: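 HCT-116 cells (2×10^5 per well) seeded overnight in serum-free DMEM, then washed twice with PBS. Alexa 488-bDNA (75 nM) premixed with test peptide (25 μM) in DMEM about 30 min at room temperature, added to cells and left overnight at 37 °C. Cells detached with 0.25% trypsin/0.53 mM EDTA (5 min, 37 °C), pelleted at 700 × g for 5 min, washed twice, resuspended in PBS and analysed by flow cytometry.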

[8] = Zeta potential measurement; assay type: physicochemical; details: 1 μM bDNA + 100 μM peptide, 1 h, 25 °C
Method in brief: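 bDNA (1 μM) incubated 1 h with 100 μM linear test peptide. bDNA alone and peptide alone at the same concentrations incubated 1 h at 25 °C as controls. Zeta potential […] by the Smoluchowski approximation. Values are the mean of triplicate readings.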

Row | stability of peptide-bDNA complex in the presence of DNase I [1] | change of hydrodynamic radii of the peptide in the presence of bDNAs [2] | protection of peptide-bound bDNAs against nuclease degradation ([1]; peptide-bound bDNAs, Figures S19 and S20) [%] | binding affinity to bDNAaso relative to other peptide-bound bDNAs (ITC) [5] | effect of SDS on the W4R4-bDNAaso complex [6] | zeta potential of bDNA in the presence of the peptide [8] | Substance | change in absorbance of Alexa 488 bDNA with increasing molar ratio of peptide [3] | CD peak intensities of bDNA in peptide-bDNA complex [4] | cellular internalization relative to W3R3 (FACS) [7] [fold]
1 | retained the stability | moderate increase |  |  |  |  | Ac-WWWGGGRRR-Am [W3R3] |  |  | 
2 |  | moderate increase |  |  |  |  | Ac-WWWGGHHHH-Am [W3H4] |  |  | 
3 | degraded close to the control | increased significantly | 20 |  |  |  | Ac-WWWWGGHHHH-Am [W4H4] | no significant alteration in absorbance |  | 
4 | retained the stability | increased significantly |  | about nine times higher | triggered the release | positive zeta potential | Ac-WWWWGGRRRR-Am [W4R4] | significant decline in absorbance | flattened to the baseline | 1.7
